# Screens as filed in PubChem BioAssay.
# Lung fibro prol = blocks proliferation of human lung fibroblasts | LL 47 human lung fibroblast viability, ATP luminescence; hits give low values | hit rate 1.1% among 85,000 | AID 719 | viability, % at 10 µM;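 active = viability at or below 50% in the single dose screen; inactive = viability above 50%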;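 note: compound exposure lasted 72 h before the ATP readout; 100% = median luminescence of untreated cell-only wells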
#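 Test system: LL 47 human lung fibroblasts / Incubation: 72 h compound exposure at 37 °C after overnight plating / Technique: luminescent ATP detection, CellTiter-Glo / Compound dosing: 0.1% DMSO in all compound wells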
# H69AR inhibit = blocks growth of human H69AR lung tumor cells; H69AR lung tumor viability, ATP luminescence, 72 h; hits give low values; viability, % at 10 µM; hit rate 6% among 85,000; AID 598;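 active = viability at or below 40%; inactive = viability above 40%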;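 note: multidrug resistant small cell line overexpressing MRP-1 efflux transporter; 100% = mean luminescence of untreated control wells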
# HUVEC prolif 384 = human endothelial cell proliferation inhibition; hit rate 1.1% among 86,000; viability, % at 10 µM (by protocol); HUVEC proliferation, CellTiter-Glo luminescence, 72 h; hits give low values;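 active = viability at or below 30%; inactive = viability above 30%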;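 note: 100% = median luminescence of DMSO-only cell control wells on each plate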
# HCT116 bCat-KO = beta-catenin-lacking colon tumor cell growth suppression; HCT116 beta-catenin knockout viability, CellTiter-Glo, 60 h; hits give low values; viability, % at 10 µM; hit rate 1.5% among 140,000; AID 818;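 active = viability at or under a set limit, the compound median less 4 SD, cut at about 6% in these data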;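 note: 0% = Hyamine 1622 control at 20 µM and 100% = untreated cell control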
# HCT116 PTEN-null = PTEN-deleted cell growth suppression | hit rate 1.2% among 140,000 | viability, % at 10 µM | HCT116 PTEN-null viability, CellTiter-Glo, 60 h; hits give low values | AID 827;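 active = viability at or below a set limit, 4 SD under the median of all tested compounds, cut at about 3.7% in these data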;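 note: PTEN knockout HCT116 line with beta catenin targeted HCT116 as companion control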
# An asterisk follows results filed as active; · = no result shown. The full list was thinned out, with hits kept by preference.
SMILES,Lung fibro prol,H69AR inhibit,HUVEC prolif 384,HCT116 bCat-KO,HCT116 PTEN-null
COc1cccc(NC(=O)COC(=O)c2cccnc2)c1,103,99,90,96,102
CCOc1ccc(Cl)cc1S(=O)(=O)n1cnc2cc(C)c(C)cc21,91,57,91,77,80
COc1ccc2[nH]c3nc(SCc4nnc(-c5ccc(C)cc5)o4)nnc3c2c1,68,18*,54,64,52
CCCc1ccc(-c2cc(NC(=O)CSc3n[nH]c(N)n3)n(-c3ccccc3)n2)cc1,94,17*,17*,60,46
Nc1nc(SCC(=O)Nc2ccccc2Sc2ccccc2)n[nH]1,·,·,·,97,93
COc1cc(-c2nnc(COc3ccc4cc(Br)ccc4c3)o2)cc(OC)c1OC,·,24*,46,61,72
O=C(COC(=O)c1cc(-c2ccccc2)nc2ccccc12)Nc1ccc2c(c1)OCO2,·,·,·,87,117
O=C(COC(=O)c1c2c(nc3ccccc13)CCCC2)Nc1ccc2c(c1)OCO2,103,36*,68,37,24
CCOc1ccc2nc(NS(=O)(=O)Cc3ccccc3)sc2c1,62,21*,52,11,14
Cc1noc(C)c1CSc1cc(C)c2ccccc2n1,90,22*,97,92,80
CC(/C=C/C(=O)c1ccc(C)cc1)=C\c1ccccc1,·,·,·,75,76
CC(=O)c1c(N2CCN(Cc3ccccc3)CC2)[nH]c(-c2ccccc2)nc1=S,93,4.6*,77,93,91
CC(C)(C)OC(=O)N[C@@H](Cc1ccccc1)c1nnc(S(=O)(=O)Cc2cccc(F)c2)o1,20*,1.0*,56,79,83
Cc1cc(C)c2nc(N3CCCN(C(=O)c4ccco4)CC3)c(C#N)cc2c1,97,35*,98,11,8
CC[C@@H](C)[C@H](NC(=O)OC(C)(C)C)c1nnc(S(=O)(=O)Cc2cc(C)ccc2C)o1,14*,0.2*,39,2.8*,3.8*
O=C(CCCn1c(=O)c2sccc2n(CC(=O)OCc2ccccc2)c1=O)NCc1ccco1,96,92,87,89,88
O=[N+]([O-])c1cc(-c2nc(-c3ccncc3)no2)ccc1Cl,·,·,·,2.8*,2.3*
O=c1cc(CO)oc(C(Nc2ccccn2)c2ccc(C(F)(F)F)cc2)c1O (stereo not given),89,19*,91,80,86
COc1ccc(S(=O)(=O)N2CC3C4C=CC(C4)C3C2)cc1 (stereo not given),83,93,90,88,99
Cc1ccc2nc(-c3ccc(O)cc3)c(Nc3ccc4c(c3)OCCO4)n2c1,96,64,80,73,73
CSCCCNC(=S)N1CCN(S(=O)(=O)c2cccc(C(F)(F)F)c2)CC1,·,·,·,67,69
O=C(Nc1ccccc1)C1CCN(c2nccs2)CC1,101,85,93,95,96
COc1ccc(-c2nc3cnccn3c2Nc2ccc3c(c2)OCO3)cc1,84,24*,78,70,64
Cn1nnnc1Sc1nc(-c2cccnc2)nc2ccccc12,12*,0.0*,86,·,·
COc1ccccc1C(=O)Oc1cc(N)n(S(=O)(=O)c2ccc(C)cc2)n1,·,·,·,96,105
SMILES,Lung fibro prol,H69AR inhibit,HUVEC prolif 384,HCT116 bCat-KO,HCT116 PTEN-null
COc1cc(/C=N/N=C(/N)c2nonc2N)cc(Br)c1OCc1cccc(C)c1,81,74,30*,74,75
Cc1cccc(N2CCN(CC(=O)NCC3CCCCC3)CC2)c1C,103,95,102,80,93
CCCCn1c(-c2nonc2N)nc2ccccc21,84,30*,82,64,57
CC1CC(C)CN(C(=O)Cn2c(-c3nonc3N)nc3ccccc32)C1 (stereo not given),108,60,96,86,85
CSc1cc(/C=N/O)c(SC)s1,·,·,·,86,86
CCCN(CC1CC1)S(=O)(=O)c1ccc(S(N)(=O)=O)cc1,·,·,·,103,96
COC(=O)c1ccc(/C=C(\C#N)C(=O)NC(C)c2ccccc2)cc1 (stereo not given),·,·,·,3.7*,1.6*
C=CCOCC(O)CS(=O)(=O)Cc1ccc(Cl)cc1 (stereo not given),101,90,95,108,106
CC(C)[C@H](NC(=O)OC(C)(C)C)c1nnc(S(=O)(=O)Cc2c(F)cccc2Cl)o1,2.6*,0.9*,56,·,·
COc1ccccc1N1CCN(Cc2nc(N)nc(Nc3ccc(C)cc3)n2)CC1,91,3.0*,86,61,52
CCOc1cc(/C=N/N=C(\N)c2nonc2N)cc(Br)c1OCc1cccc2ccccc12,41*,13*,7.5*,23,10
Nc1nc(CN2CCC(Cc3ccccc3)CC2)nc(Nc2ccccc2)n1,67,30*,60,56,69
COc1ccc(-c2nc3ccccc3c(C(=O)Nc3ccc(S(=O)(=O)Nc4cc(C)on4)cc3)c2C)cc1,·,·,·,24,27
Cc1ccc(Cn2c(=O)n(CCC(=O)NCc3ccc4c(c3)OCO4)c(=O)c3ccccc32)cc1,102,99,95,93,91
O=C(CCC1CCCC1)Nc1ccc([N+](=O)[O-])cn1,·,·,·,89,87
Cc1cc(C)c(S(=O)(=O)N2CCN(c3ccc([N+](=O)[O-])c(-n4nc(C)cc4C)c3)CC2)c(C)c1,·,·,·,77,79
O=c1cc(-c2ccccc2)nc(N2CCN(Cc3ccc4c(c3)OCO4)CC2)[nH]1,91,80,104,96,87
CCC(C)N=C1CC(C)(C)CC(=O)/C1=C(/O)Cc1ccccc1 (stereo not given),·,·,·,92,99
O=C(CCC1CCCCC1)NCc1ccccn1,·,·,·,94,92
CN(NC(=O)c1ccc(Cl)cc1)c1cccc(Cl)n1,·,·,·,76,86
COc1ccc2nc(NC(C)=O)sc2c1,98,105,108,88,93
COc1cc(/C=N/O)cc(Br)c1OCc1ccc(Cl)cc1,·,·,·,69,71
COc1cc(C)c(Cl)cc1S(=O)(=O)n1cnc2ccccc21,93,40*,87,96,103
CCCSc1nc(N)cc(=O)[nH]1,104,102,100,88,82
Cn1cc(Cl)nc1C(O)c1ccccc1 (stereo not given),96,99,95,92,101
SMILES,Lung fibro prol,H69AR inhibit,HUVEC prolif 384,HCT116 bCat-KO,HCT116 PTEN-null
COc1ccc(NC(=O)c2cc(-c3cc(C)cc(C)c3O)n[nH]2)cc1Cl,97,21*,44,10,4
C[n+]1ccn(CC(=O)c2ccc(Cl)cc2)c1,·,·,·,97,92
Nc1nc(CN2CCCCCC2)nc(Nc2ccccc2)n1,106,77,112,64,63
Cc1cccn2c(=O)c3cc(C#N)c(=O)n(CC4CCCO4)c3nc12 (stereo not given),·,·,·,89,85
N=C1C(c2nc(-c3ccc(Cl)cc3)cs2)=C(O)CN1CCCN1CCOCC1,107,62,10.0*,56,60
Cc1cc(C)c(COCc2cc(/C=N/O)c(C)cc2C)cc1/C=N/O,91,18*,74,50,61
Cc1cccn2c(=O)c(C=NCc3ccco3)c(Nc3ccc(Cl)cc3)nc12,72,23*,70,·,·
